# Reference: ChEMBL document CHEMBL4513216, “Probing the Open Global Health Chemical Diversity Library for Multistage-Active Starting Points for Next-Generation Antimalarials” (ACS Infect Dis, 2020)
# Assay: Toxicity liver stage against HepG2, at 10uM
# Type: cell-based
# Design: test concentration 10 uM, cell line HepG2-A16-CD81EGFP
# Conditions: human, HepG2-A16-CD81EGFP cells; read-out: INHIBITION
# Method in brief: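 Uninfected HepG2-A16-CD81EGFP cells, 3 × 10^3 per well, 1536-well, plated on prespotted compound at 10 μM final, parasite-free screening media added to match infected plates; puromycin 10 μM positive, DMSO 0.5% negative; run in parallel with 48 h PbLuc assay at 37 °C, 5% CO2; viability by CellTiter-Glo luminescence, normalized to controls.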
row,Structure (SMILES),cytotoxicity at 10 µM [%]
1,CCOC(=O)Cn1ccc(O)c(Cc2ccc(Cl)cc2Cl)c1=O,4.19
2,COc1c(Br)cc(Cl)cc1NCc1c(C)noc1C,12.8
3,CCOC(=O)CCCNC(=O)CN1CCN(c2ncccn2)CC1,-13.3
4,CN1C[C@@H](O)[C@]2(CCN(C(=O)OCc3ccccc3)C2)S1(=O)=O,-0.53
5,O=C1CCNc2ccc(F)cc2CN1Cc1ccco1,-1.36
6,COC1CN(C(=O)CC(C)C)CCC(=O)N(C)c2ccccc21 (stereo not given),-2.72
7,Cn1cccc1C(CNC(=O)COc1ccc(Cl)cc1Cl)N1CCCC1 (stereo not given),-8.64
8,CC(=O)NCc1cc(-c2cccs2)n(C2CCCC2)n1,3.29
9,CNC(=O)c1nc2c(s1)CCN(C(=O)c1ccccc1)CC2,11.1
10,CS(=O)(=O)N1CC[C@@H]2O[C@@H](COCC(=O)N3CCCC3)CC[C@@H]21,-0.879
11,CC(C)NC(=O)N1CCN(C(=O)c2ccco2)CC2(CC(=O)N(C)C2)C1 (stereo not given),6.15
12,COCC1CN(Cc2cc(C)on2)Cc2cn(C)nc21 (stereo not given),-6.07
13,Cc1cc(C(=O)N2C[C@@H]3[C@@H](C2)OCC(=O)N3CC2CC2)no1,-10.4
14,O=c1c2c(ncn1CCCO)nc1n2CCC1,-3.89
15,CCS(=O)(=O)Nc1ccn(Cc2cccc(F)c2)n1,6.22
16,COC(=O)c1ccc(NS(=O)(=O)c2cnc(NC(C)=O)s2)cc1,9.35
17,CSc1cccc(NC(=O)Nc2c(O)oc3ccccc3c2=O)c1,4.45
18,CCCC1c2cccn2CCN1S(=O)(=O)N1CCOCC1 (stereo not given),1.26
19,CN(CC1(C)COC1)C(=O)c1cc(-c2ccnn2C)nc2ccccc12,6.57
20,O=C(c1ccc2[nH]nnc2c1)N1CC[C@H](O)[C@]2(CCCO2)C1,-2.98
21,O=C(O)COc1ccc(CN2CCCC(Cc3cccnc3)C2)cc1 (stereo not given),-4.98
22,COc1ccc2c(c1)C(=O)NC1(CC2)CCN(Cc2cccnc2)C1 (stereo not given),0.295
23,COc1ccccc1N1CCC(NCc2c(C)noc2C)C1 (stereo not given),1.81
24,O=C(Cc1cccc(F)c1F)N1CCOC(c2cccc(O)c2)C1 (stereo not given),0.0788
25,CC(NCCn1cccn1)c1ccccc1Cl (stereo not given),-5.03
26,CCCC(C)CS(=O)(=O)NCc1cccnc1OC (stereo not given),-18
27,COc1cc(NC(=O)N(C)CC2CC2)ncn1,7.09
28,CNC(=O)NCCc1csc2ccccc12,2.22

row,Structure (SMILES),cytotoxicity at 10 µM [%]
1,Cc1noc(C(C)Nc2ccc3oc(C)nc3c2)n1 (stereo not given),1.81
2,Cc1cc(NC(=O)NCc2ccncc2)ccc1OC(C)C,-8.36
3,CCOc1ncccc1CNS(=O)(=O)c1ccc2c(c1)CCCC(=O)N2,12.1
4,NC(=O)Cn1c(SCc2noc(-c3ccsc3)n2)nnc1C1CC1,15.4
5,CSCCC(NC(N)=O)C(=O)Nc1ccc(-n2cccn2)nc1 (stereo not given),4.78
6,CCS(=O)(=O)c1ccc(N2CCC(NC(=O)C(C)SC)CC2)cc1 (stereo not given),7.99
7,CCc1ncc2c(n1)CN(Cc1cccc3c1OCCO3)CC2,-8.42
8,Cc1ccc(NS(=O)(=O)c2c[nH]c3ncccc23)nc1,6.43
9,Cc1cc(NS(=O)(=O)c2c[nH]c3ncccc23)no1,-1.69
10,CC(C)COCC(C)NC(=O)NCc1cccc(-n2cncn2)c1 (stereo not given),-0.662
11,CN(C(=O)[C@H]1CSCN1C(=O)OC(C)(C)C)C1CC1,15.4
12,Cc1ccc(-c2nc(CN3CC(n4nc(C)cc4C)C3)no2)cc1,-1.64
13,Cc1cn2c(n1)CCC(NC(=O)CCOc1ccccc1F)C2 (stereo not given),5.27
14,Cc1nc(C)n(CC2CCCN(Cc3nnc(C4CC4)o3)C2)n1 (stereo not given),-12.9
15,Cc1nsc(NCCNS(=O)(=O)c2cccc(Cl)c2)n1,5.62
16,CN(CCc1ccncc1)C(=O)C1CSCN1C(=O)C1CCCC1 (stereo not given),-7.39
17,COc1ccccc1C(=O)N1CCCC1c1nncn1CC(C)C (stereo not given),-2.96
18,O=C(Nc1ccc(CCN2CCSCC2)cc1)NC1CC1,-12.1
19,CSc1nc(C2CC2)nc(C)c1C(=O)NCc1ccco1,5.25
20,CN(C(=O)C1CCC1)C1CCN(c2ccccc2Cl)C1=O (stereo not given),-0.949
21,COCCN1CCC(NCc2c(C(C)C)nn(C)c2N(C)C)CC1,11.6
22,c1ccc(OCc2nc(CNCCn3cccn3)cs2)cc1,7.53
23,CCN(Cc1ccoc1)C(=O)NC1CCN(C(=O)OC(C)(C)C)C1 (stereo not given),3.65
24,Cc1ccc(C(=O)NS(C)(=O)=O)cc1S(C)(=O)=O,4
25,Cc1cnn(Cc2cc(F)ccc2F)c1NC(=O)C1COCCO1 (stereo not given),21.5
26,CC(=O)N1CCC(c2nc3ccc(C)cn3n2)CC1,0.819
27,Cc1nocc1C(=O)N1CCOC2(COCCN(CC3CC3)C2)C1 (stereo not given),3.42
